The values that follow come from ChEMBL document CHEMBL4196141, “Improved Antibacterial Activity of the Marine Peptide N6 against Intracellular Salmonella Typhimurium by Conjugating with the Cell-Penetrating Peptide Tat11 via a Cleavable Linker” (J Med Chem, 2018).

Data set [1] concerns Salmonella typhimurium. Nature of the data set: Antibacterial activity against Salmonella typhimurium ATCC 14028 incubated for 16 to 18 hrs at pH 7.2 by broth microdilution method. Format: functional, Salmonella enterica subsp. enterica serovar Typhimurium. Conditions: Salmonella enterica. An outline of the steps:
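Broth microdilution in MH broth. S. Typhimurium ATCC14028 was grown overnight at 37 °C to semi-log phase, pelleted, and diluted to OD600 0.01; final inoculum was 5 × 10^5 CFU/mL. Plates were incubated 16–18 h at 37 °C. MIC is the lowest peptide concentration with no visible growth. Data are in duplicate from at least two independent experiments.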
Background: Broth dilution looks for growth in wells or tubes with falling amounts of substance.

In data set [2] the test system is Salmonella typhimurium. Nature of the data set: Antibacterial activity against Salmonella typhimurium ATCC 14028 using 1 hr cathepsin B pre-treated compound at pH 5 incubated for 16 to 18 hrs at by broth microdilution method. Format: functional, Salmonella enterica subsp. enterica serovar Typhimurium. To be noted: Salmonella enterica. The procedure, abridged: (§1)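 Cathepsin B (bovine spleen, 10 µg/mL) was added for 1 h at 37 °C, and the reaction was stopped with 9 volumes of MHB. MIC was then run by broth microdilution (5 × 10^5 CFU/mL, 16–18 h, 37 °C) in medium adjusted to pH 5.0.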

In data set [3] the test system is Salmonella typhimurium. Nature of the data set: Antibacterial activity against Salmonella typhimurium ATCC 14028 using 1 hr cathepsin B pre-treated compound followed by incubation for 16 to 18 hrs at pH 5 by broth microdilution method. Type of data set: functional, Salmonella enterica subsp. enterica serovar Typhimurium. To be noted: Salmonella enterica. An outline of the steps: as §1

Data set [4] concerns Salmonella typhimurium. Nature of the data set: Antibacterial activity against Salmonella typhimurium ATCC 14028 assessed as time duration for reduction in growth using cathepsin B pre-treated compound at 1 to 2 MIC incubated for 1 to 24 hrs by time kill assay. Type of data set: functional, Salmonella enterica subsp. enterica serovar Typhimurium. The procedure, abridged:
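Time-kill of cathepsin B-pretreated peptide (1 h, 37 °C, pH 5 buffer). Mid-log S. Typhimurium at 10^5 CFU/mL was exposed to 1× and 2× MIC at 37 °C with shaking at 250 rpm. Samples were taken every 2 h, serially diluted and plate-counted. N6 and ciprofloxacin served as controls.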

A short description of data set [5]: Cytotoxicity in mouse RAW264.7 assessed as cell survival at 100 uM incubated for 8 hrs by MTT assay. Format: cell-based. To be noted: RAW264.7 cells, read-out: Survival. An outline of the steps:
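RAW264.7 cells seeded at 2.5 × 10^4 cells/well, cultured 24 h, then exposed for 8 h to 2-fold dilutions from 100 to 0.625 µM. MTT at 5 mg/mL added for 4 h, formazan dissolved in DMSO, absorbance read at 570 nm. Untreated cells served as control. Samples run in triplicate.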
On the technique in general: Tetrazolium dyes change colour on reduction, which living cells bring about.

The nature of data set [6]: Induction of hemolysis in mouse RBC at 100 uM incubated for 1 hrs at 37 degC. Conditions: red blood cells (erythrocytes), read-out: Activity. Type of data set: cell-based, Erythrocyte. The procedure, abridged:
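Fresh mouse erythrocytes were washed three times in 0.9% NaCl, and an 8% suspension was incubated with peptide (2-fold dilutions, 100 to 0.3125 µM) for 1 h at 37 °C. Released hemoglobin was read at 540 nm. 1% Triton X-100 defined 100% lysis; polymyxin served as positive control and NaCl as negative.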

The test system of data set [7] is Salmonella typhimurium. Nature of the data set: Bactericidal activity against 2 hrs-gentamicin pre-exposed Salmonella typhimurium ATCC 14028 assessed as reduction colony forming units at 10 uM measured within 9 hrs. Format: functional, organism-based. To be noted: Salmonella enterica subsp. enterica serovar Typhimurium. An outline of the steps:
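RAW264.7 cells in DMEM/10% FBS were infected with S. Typhimurium ATCC14028 at MOI 10 for 1 h, then given 100 µg/mL gentamicin for 2 h at 37 °C and washed. Cells were treated with 10 µM agent for 1, 3, 6, 9 and 12 h, lysed with 0.1% Triton X-100, and surviving intracellular bacteria were serially diluted and plated for CFU.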

Data set [8] has as its system Salmonella typhimurium. Description: Bactericidal activity against 2 hrs-gentamicin pre-exposed Salmonella typhimurium ATCC 14028 assessed as reduction colony forming units at 20 uM incubated for 10 hrs. Type of data set: functional, Salmonella enterica subsp. enterica serovar Typhimurium. An outline of the steps: (§2)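 Macrophage protection assay. RAW264.7 cells (5 × 10^4/well, 24 h) were infected with S. Typhimurium ATCC14028 at MOI 10 for 1 h in DMEM/10% FBS, exposed to 100 µg/mL gentamicin for 2 h at 37 °C, and PBS-washed. Peptides in DMEM/10% FBS were added for 10 h. Cells were lysed with 0.1% Triton X-100 and CFU plated; log10 CFU reduction versus untreated cells. Three replicates; two independent experiments; one-way ANOVA with Tukey.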

In data set [9] the test system is Salmonella typhimurium. Nature of the data set: Bactericidal activity against 2 hrs-gentamicin pre-exposed Salmonella typhimurium ATCC 14028 assessed as reduction colony forming units at 50 uM incubated for 10 hrs. Format: functional, Salmonella enterica subsp. enterica serovar Typhimurium. The procedure, abridged:
as §2

Data set [10] has as its system Salmonella typhimurium. Description: Bactericidal activity against 2 hrs-gentamicin pre-exposed Salmonella typhimurium ATCC 14028 assessed as reduction colony forming units at 20 uM incubated for 10 hrs relative to marine peptide N6. Type of data set: functional, Salmonella enterica subsp. enterica serovar Typhimurium. Also on record: scale not given: the % may be the effect or the level left. The procedure, abridged:
as §2

The test system of data set [11] is Salmonella typhimurium. Description: Bactericidal activity against 2 hrs-gentamicin pre-exposed Salmonella typhimurium ATCC 14028 assessed as reduction colony forming units at 50 uM incubated for 10 hrs relative to marine peptide N6. Format: functional, Salmonella enterica subsp. enterica serovar Typhimurium. Further details: scale not given: the % may be the effect or the level left. The procedure, abridged:
as §2

In data set [12] the test system is Salmonella typhimurium. Description: Antibacterial activity against Salmonella typhimurium ATCC 14028 infected in ICR mouse model of peritonitis assessed as reduction colony forming units in total peritoneal fluids at 1 umol/kg, ip dosed at 2 hrs post infection and measured after 10 hrs post dose. Type of data set: functional, Salmonella enterica subsp. enterica serovar Typhimurium. The procedure, abridged: (§3)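 Six-week-old female ICR mice (six per group) received ip S. Typhimurium ATCC14028 (5 × 10^5 CFU, 0.5 mL). Peptide was given ip 2 h post-infection and mice were killed 10 h after treatment. Peritoneum was lavaged with 5 mL ice-cold PBS and total CFU counted. For intracellular CFU, pelleted cells were treated with 100 µg/mL gentamicin for 1 h at 37 °C, washed, lysed and plated. PBS served as negative control, ciprofloxacin as positive.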

Data set [13] deals with Salmonella typhimurium. Description: Antibacterial activity against Salmonella typhimurium ATCC 14028 infected in ICR mouse model of peritonitis assessed as reduction colony forming units in intracellular fluids at 1 umol/kg, ip dosed at 2 hrs post infection and measured after 10 hrs post dose. Format: functional, Salmonella enterica subsp. enterica serovar Typhimurium. The procedure, abridged: as §3

The subject of data set [14] is Salmonella typhimurium. Nature of the data set: Antibacterial activity against Salmonella typhimurium ATCC 14028 infected in ICR mouse model of peritonitis assessed as reduction colony forming units in kidney at 1 to 2 umol/kg, ip dosed at 2 hrs post infection and measured after 10 hrs post dose relative to marine peptide N6. Format: functional, Salmonella enterica subsp. enterica serovar Typhimurium. Also on record: scale not given: the % may be the effect or the level left. An outline of the steps:
(§4)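 Female ICR mice, six weeks old (six per group), were infected ip with S. Typhimurium ATCC14028 (5 × 10^5 CFU, 0.5 mL). Peptide was given ip at 1, 1.5 or 2 µmol/kg 2 h post-infection. Mice were killed 10 h after treatment, and kidneys and spleens were homogenized in sterile PBS for CFU counts of translocated bacteria. PBS-treated mice served as negative control, ciprofloxacin-treated mice as positive.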

The subject of data set [15] is Salmonella typhimurium. Nature of the data set: Antibacterial activity against Salmonella typhimurium ATCC 14028 infected in ICR mouse model of peritonitis assessed as reduction colony forming units in spleen at 1 to 2 umol/kg, ip dosed at 2 hrs post infection and measured after 10 hrs post dose relative to marine peptide N6. Type of data set: functional, Salmonella enterica subsp. enterica serovar Typhimurium. Further details: scale not given: the % may be the effect or the level left. An outline of the steps: as §4

In data set [16] the test system is Salmonella typhimurium. Description: Antibacterial activity against Salmonella typhimurium ATCC 14028 infected in ICR mouse model of peritonitis assessed as mouse survival at 1 umol/kg, ip dosed at 0.5 and 8 hrs post infection and measured daily for 7 days.
Data set [17] concerns Salmonella typhimurium. Description: Antibacterial activity against Salmonella typhimurium ATCC 14028 infected in ICR mouse model of peritonitis assessed as mouse survival at 1.5 umol/kg, ip dosed at 0.5 and 8 hrs post infection and measured daily for 7 days.

Molecules are shown by their SMILES. In brackets after ≈: the same amount, converted by molar mass. Activity calls are given as the source filed them. The calls are words filed in the database; no cut-off is given here. A value given as a limit tells only on which side of the number the result lay.

Consider `CC(C)[C@H](NC(=O)CCCCCN1C(=O)CC(SC[C@H](N)C(=O)N[C@@H](Cc2ccc(O)cc2)C(=O)NCC(=O)N[C@@H](CCCNC(=N)N)C(=O)N[C@@H](CCCCN)C(=O)N[C@@H](CCCCN)C(=O)N[C@@H](CCCNC(=N)N)C(=O)N[C@@H](CCCNC(=N)N)C(=O)N[C@@H](CCC(N)=O)C(=O)N[C@@H](CCCNC(=N)N)C(=O)N[C@@H](CCCNC(=N)N)C(=O)N[C@@H](CCCNC(=N)N)C(=O)O)C1=O)C(=O)N[C@@H](CCCNC(N)=O)C(=O)Nc1ccc(COC(=O)NCC(=O)N[C@@H](Cc2ccccc2)C(=O)N[C@@H](C)C(=O)N[C@@H](Cc2c[nH]c3ccccc23)C(=O)N[C@@H](CC(N)=O)C(=O)N[C@H](C(=O)N[C@H]2CSSC[C@@H](C(=O)N[C@@H](Cc3cnc[nH]3)C(=O)N[C@@H](CCCNC(=N)N)C(=O)N[C@@H](CCCNC(=N)N)C(=O)N[C@@H](C)C(=O)N[C@@H](CC(N)=O)C(N)=O)NC(=O)[C@H](C(C)C)NC(=O)[C@H](CCCNC(=N)N)NC(=O)[C@H](C(C)C)NC(=O)CNC(=O)[C@H](CC(N)=O)NC(=O)[C@H](CCCNC(=N)N)NC(=O)[C@H](Cc3ccc(O)cc3)NC(=O)[C@H](C(C)C)NC2=O)C(C)C)cc1` (stereo partly drawn), for which the MIC in the data set with Salmonella typhimurium [1] was 13.6 µM (≈ 64.4 µg/mL); in the data set on Salmonella typhimurium [2], 1.7 µM (≈ 8.05 µg/mL); in the data set on Salmonella typhimurium [3], 3.4 µM (≈ 16.1 µg/mL). Also, the Time entry in the data set with Salmonella typhimurium [4] is recorded as “<=2 hr”. Also, the viability at 8 h, 100 µM in data set [5] was found to be 64.3%. Further, the hemolysis at 1 h, 100 µM in data set [6] is 4.6%. Also, the result in the data set on Salmonella typhimurium [7] was Active. Besides, the Activity in the data set with Salmonella typhimurium [8] was found to be 2.54 log10CFU; in the data set with Salmonella typhimurium [9], 3.29 log10CFU; in the data set with Salmonella typhimurium [10], 98.9%; in the data set on Salmonella typhimurium [11] it was 98.6%; in the data set with Salmonella typhimurium [12], 3.46 log10CFU; with Salmonella typhimurium [13] it was 2.04 log10CFU. The Activity in the data set on Salmonella typhimurium [14] was determined as 241%; in the data set with Salmonella typhimurium [15] it was 241%; in the data set on Salmonella typhimurium [16], 83.3%; in the data set with Salmonella typhimurium [17], 100%.
Consider `O=C(O)c1cn(C2CC2)c2cc(N3CCNCC3)c(F)cc2c1=O` [CIPROFLOXACIN], for which, in the data set with Salmonella typhimurium [16], the Activity is 100%.

The term MIC denotes the least concentration at which growth counts as inhibited.
